Assay results from ChEMBL document CHEMBL4382256, “Design and Synthesis of Marine Phidianidine Derivatives as Potential Immunosuppressive Agents” (J Med Chem, 2018).
The source made the active and inactive calls. The rule behind the calls is not given here.

Tests used:
[1] = Cytotoxicity against BALB/c mouse splenocytes after 48 hrs by CCK-8 assay; assay type: cell-based, Splenocyte
How it was run: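 Fresh female BALB/c splenocytes (1×10^6 cells), RBC-depleted with ammonium chloride, cultured in triplicate in RPMI 1640/10% FBS with penicillin/streptomycin at 37 °C, 5% CO2 for 48 h with or without compound (DMSO stock diluted in medium). CCK-8 added, 6-8 h further incubation, absorbance 450 nm (570 nm calibration). CC50 from log(inhibitor) vs normalized response non-linear fit.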

[2] = test system: Splenocyte; test: (§1) Immunosuppressive activity in BALB/c mouse splenocytes assessed as inhibition of LPS-stimulated B-cell proliferation by measuring [3H]-thymidine uptake preincubated for 48 hrs followed by LPS stimulation and [3H]-thymidine addition for 8 hrs measured after 48 hrs by beta-scintillation counting analysis; assay type: functional, cell-based
How it was run: (§2)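 Female BALB/c splenocytes (5×10^5 cells), triplicate, with or without compound, stimulated with Con A 5 μg/ml (T cells) or LPS (E. coli 055:B5) 10 μg/ml (B cells). Culture 48 h at 37 °C, 5% CO2. Pulsed 8 h with 0.5 μCi/well [3H]thymidine, harvested to glass fiber filters, beta scintillation counted. IC50 from log(inhibitor) vs normalized response non-linear fit.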

[3] = test system: Splenocyte; test: as §1, with “concanavalin A stimulated T-cell” for “LPS-stimulated B-cell”, “concanavalin A” for “LPS”; assay type: functional, cell-based; how it was run: as §2
[4] = test system: Splenocyte; test: as §1, with “concanavalin A stimulated T-cell” for “LPS-stimulated B-cell”, “uptake at 50 uM” for “uptake”, “concanavalin A” for “LPS”; assay type: functional, cell-based
How it was run: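 Female BALB/c splenocytes (5×10^5 cells), triplicate, compound at 50 μM, Con A 5 μg/ml stimulation, 48 h at 37 °C, 5% CO2. Pulsed 8 h with 0.5 μCi/well [3H]thymidine, harvested to glass fiber filters, counted by beta scintillation.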

Compound | CC50 at 48 h [1] [µM] | IC50 [2] [µM] | IC50 [3] [µM] | inhibition [4]
COc1cc(C(=O)O/N=C(\N)Cc2c[nH]c3ccccc23)cc(OC)c1OC | 10.1 | 6.8 | 11.9 | 
COc1ccc(-c2nc(Cc3c[nH]c4ccccc34)no2)c(OC)c1 | 9.3 | 4.7 | 8.6 | 
COc1ccc(OC)c(-c2nc(Cc3c[nH]c4ccccc34)no2)c1 | > 50 | 8.4 | > 50 | 
CCc1ccc(-c2noc(Cc3c[nH]c4ccccc34)n2)cc1 | 24.4 | 13.9 | 7.5 | 
N=C(N)NCCNc1noc(Cc2c[nH]c3ccccc23)n1 |  |  |  | inactive
CCc1ccc(-c2nc(-c3cc(OC)c(OC)c(OC)c3)no2)cc1 | 31.3 | > 50 | > 50 | 
O=[N+]([O-])c1ccc(-c2noc(Cc3c[nH]c4ccccc34)n2)cc1 | > 50 | > 50 | > 50 | 
c1ccc(-c2noc(Cc3c[nH]c4ccccc34)n2)cc1 | > 50 | > 50 | > 50 | 
N=C(N)NCCCCCNc1noc(Cc2c[nH]c3ccccc23)n1 |  |  |  | inactive
CCCCCCc1ccc(-c2nc(-c3cc(OC)c(OC)c(OC)c3)no2)cc1 | 25 | 22.9 | 23.8 | 
CCCCc1ccc(-c2nc(-c3cc(OC)c(OC)c(OC)c3)no2)cc1 | 21.2 | 36.2 | > 50 | 
CCCCc1ccc(-c2nc(Cc3c[nH]c4ccccc34)no2)cc1 | 8.2 | 9.8 | 11.2 | 
N=C(N)NCCCCNc1noc(Cc2c[nH]c3ccccc23)n1 |  |  |  | inactive
COc1ccccc1-c1nc(Cc2c[nH]c3ccccc23)no1 | 42.2 | 11.1 | 16.7 | 
COc1cc(-c2noc(-c3cc(OC)c(OC)c(OC)c3)n2)cc(OC)c1OC | > 50 | > 50 | 5.5 | 
COc1cc(-c2noc(C3CC4(C3)CC(F)(F)C4)n2)cc(OC)c1OC | 28.5 | 5.6 | 5.2 | 
Fc1ccc(-c2noc(Cc3c[nH]c4ccccc34)n2)cc1 | 13.6 | 13.6 | 5.4 | 
